From PubChem BioAssay AID504899 (The Scripps Research Institute Molecular Screening Center, 2011)

Tested on: DIO C57BL/6 mice, hepatic G6Pase mRNA, 15 mg/kg ip 6 d
Assay: hepatic gluconeogenesis reduction in obese mice, late-stage follow-up, in vivo study for RORA inverse agonist project, diet-induced obese mice, pyruvate tolerance test, powder sample (AID 504899)
Details: stronger effect = lower value
Outline: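 System – male diet-induced obese C57BL/6 mice, 30 weeks old, fed 65% kcal high-fat diet · Dosing – 15 mg/kg ip b.i.d. for 6 days · Times – 6 h fasting, glucose 0–60 min after pyruvate · Technique – glucometer blood glucose plus liver gene mRNA · Read-out basis – gene expression and glucose as % of vehicle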

Compound: O=S(=O)(Nc1ccc(C(O)(C(F)(F)F)C(F)(F)F)cc1)c1cccs1
- PEPCK mRNA expression (DIO C57BL/6 mice, 15 mg/kg ip 6 d, measured here: hepatic PEPCK mRNA, % control): 51%
- blood glucose (DIO C57BL/6 mice, 15 mg/kg ip 6 d, measured here: pyruvate tolerance test blood glucose): 76%
- G6Pase mRNA expression (dose or concentration not given here): 52%
